ChEMBL document CHEMBL1127752, “Synthesis and antitumor activity of novel mitomycin derivatives containing functional groups at the C-6-methyl position” (J Med Chem, 1994)
pIC50: −log10 of the molar value.

Legend:
[1] = test system: Mus musculus; experiment: In vivo antitumor activity against lymphatic leukemia P388 cells sensitive to mitomycin C (MMC) was measured as maximal increase in life span of the treated mice at optimal dose of 25 mg/kg; assay type: functional
[2] = test system: CCRF S-180; experiment: Optimal dose towards sarcoma 180 cells, inoculated subcutaneously to the axillary region of ddY mice; assay type: functional, Mus musculus
Summary of the method: (§1)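 Sarcoma 180 cells implanted sc in the axillary region of ddY mice on day 0; compounds given iv on day 1. Tumor volume compared treated versus control (T/C). 50% growth-inhibitory dose calculated from the dose-response curve; optimal dose also recorded.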

[3] = test system: Mus musculus; experiment: Effective dose that gave 50% inhibition of tumor growth was calculated towards sarcoma 180 cells which were inoculated subcutaneously to the axillary region of ddY mice; assay type: functional; settings: Mus musculus, 180, sc; summary of the method: as §1
[4] = test system: HeLa; experiment: In vitro anticellular activity tested against HeLa S3 cells; assay type: functional, cell-based; settings: Homo sapiens
Summary of the method: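 HeLa S3 cells seeded on day 0, then exposed to drug for 1 h on day 1; anticellular activity determined by a previously described method.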

[5] = test system: Mus musculus; experiment: In vivo antitumor activity against lymphatic leukemia P388 cells resistant to mitomycin C (MMC) was measured as maximal increase in life span of the treated mice at optimal dose of 25 mg/kg; assay type: functional
[6] = test system: Mus musculus; experiment: In vivo antitumor activity against lymphatic leukemia P388 cells resistant to mitomycin C (MMC) was measured as maximal increase in life span of the treated mice at optimal dose of 9.0 mg/kg; assay type: functional
[7] = test system: Mus musculus; experiment: The in vivo antitumor activity against lymphatic leukemia P388 cells resistant to mitomycin C (MMC) in mice was measured as maximal increase in life span of the treated mice at optimal dose of 3.1 mg/kg; assay type: functional
[8] = test system: Mus musculus; experiment: In vivo antitumor activity against lymphatic leukemia P388 cells sensitive to mitomycin C (MMC) was measured as maximal increase in life span of the treated mice at optimal dose of 3.1 mg/kg; assay type: functional
[9] = test system: Mus musculus; experiment: Tumor volume was calculated against sarcoma 180 cells which were inoculated subcutaneously to the axillary region of ddY mice; 0.28-0.46
[10] = test system: Mus musculus; experiment: Effective dose that gave 50% inhibition of tumor growth was calculated towards sarcoma 180 cells which were inoculated subcutaneously to the axillary region of ddY mice; 1.9-3.7; assay type: functional; settings: Mus musculus, 180, sc
[11] = test system: Mus musculus; experiment: In vivo antitumor activity against lymphatic leukemia P388 cells resistant to mitomycin C (MMC) was measured as maximal increase in life span of the treated mice at optimal dose of 1.0-4.0 mg/kg; assay type: functional
[12] = test system: Mus musculus; experiment: Optimal dose was calculated towards sarcoma 180 cells which were inoculated subcutaneously to the axillary region of ddY mice; 4.0-6.0; assay type: functional
[13] = test system: HeLa; experiment: In vitro anticellular activity against HeLa S3 cells; 0.59-1.1; assay type: functional, cell-based; settings: Homo sapiens
[14] = test system: Mus musculus; experiment: In vivo antitumor activity against lymphatic leukemia P388 cells sensitive to mitomycin C (MMC) was measured as maximal increase in life span of the treated mice at optimal dose of 1.0-6.0 mg/kg; 38-84; assay type: functional
[15] = test system: HeLa; experiment: In vitro anticellular activity against HeLa S3 cells; 0.82-1.4; assay type: functional, cell-based; settings: Homo sapiens
[16] = test system: Mus musculus; experiment: In vivo antitumor activity against lymphatic leukemia P388 cells resistant to mitomycin C (MMC) was measured as maximal increase in life span of the treated mice at optimal dose of 6.0 mg/kg; assay type: functional
[17] = test system: CCRF S-180; experiment: Tumor volume of sarcoma 180 cells which were inoculated […] to the axillary region of ddY mice, after treatment; assay type: functional, Mus musculus

Work on CO[C@@]12[C@H](COC(N)=O)C3=C(C(=O)C(COC(C)C)=C(N)C3=O)N1C[C@@H]1N[C@@H]12 yielded an ILS at 25 mg/kg [1] of 55%, an OD [2] of 50 mg/kg and an ED50 [3] of 15 mg/kg. For the same compound, the pIC50 [4] was 5.60 and the ILS at 25 mg/kg [5] was > 97%.
For CO[C@@]12[C@H](COC(N)=O)C3=C(C(=O)C(CSc4nncn4C)=C(N)C3=O)N1C[C@@H]1N[C@@H]12, the ILS at 9 mg/kg [6] was > 71%, the OD [2] was 46 mg/kg and the ED50 [3] was 39 mg/kg. It also gave a pIC50 [4] of 5.60.
Compound CO[C@@]12[C@H](COC(N)=O)C3=C(C(=O)C(CSc4nccs4)=C(N)C3=O)N1C[C@@H]1N[C@@H]12 has an OD [2] of 13 mg/kg, an ED50 [3] of 8.9 mg/kg and a pIC50 [4] of 5.85. The ILS at 3.1 mg/kg [7] was 26% and the ILS at 3.1 mg/kg [8] was 49%.
Work on CO[C@@]12[C@H](COC(N)=O)C3=C(C(=O)C(C)=C(N)C3=O)N1C[C@@H]1N[C@@H]12 [MITOMYCIN] yielded a T/C [9] of 0.46, an ED50 [10] of 3.7 mg/kg and an ILS [11] of 23%. It also gave an OD [12] of 6 mg/kg, a pIC50 [13] of 5.96 and an ILS [14] of 84%. The pIC50 [15] was 5.85.
With C=CCSCC1=C(N)C(=O)C2=C(C1=O)N1C[C@@H]3N[C@@H]3[C@]1(OC)[C@@H]2COC(N)=O the OD [2] was 14 mg/kg, the ILS at 6 mg/kg [16] was 33% and the T/C [17] was 0.77 min. For the same compound, the pIC50 [4] was 5.64.
